PERK inh: human PERK inhibition, primary cell-based screen; Q9NZJ5; CHO PERK-DD fusion, SEAP luminescence translation reporter; inhibition, % at 5.6 µM; 0.17% of 220,000 active;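 active means inhibition above the mean inhibition of all tested compounds plus 3 SD, set separately per screening campaign, cut at about 2.9% in these data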;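 further: PERK kinase domain activated by AP20187 dimerizer at 100 nM; 0% = DMSO with dimerizer and 100% = rapamycin at 8.4 µM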
HSF1 inh: HSF1 inhibition. NIH3T3-HGL HSE-luciferase, MG132-induced, luminescence 8 h; hits give low values. activity change, negative = inhibition, % at 7.5 µM (by protocol). 0.77% of 300,000 active. AID 2098;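 active means more than half of replicate wells show activity change below -50%, luminescence cut by over half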;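 further: luciferase reports HSF-1 transcriptional activity via heat shock element; 0% = median of DMSO wells and -100% = zero luminescence signal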
Hsp70 act: switches on Hsp70 transcription. activation, % at 10 µM. HeLa Hsp70 promoter luciferase reporter, luminescence; scaled: vehicle 0, proteasome-inhibitor control 100%. 0.04% of 200,000 active;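 active means activation above the mean across all tested compounds plus 3 SD, cutoff set per campaign, cut at about 5.5% in these data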;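 further: 100% = MG132 at 30 µM as the positive control and 0% = DMSO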
AHR activator: human AHR activation; P35869; AHR-responsive luciferase reporter cells, luminescence; activation, % at 5 µM; 2.5% of 320,000 active; AID 2796; in the data active means activation above about 47%;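 further: 0% = vehicle wells and 100% = reference agonist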
Target sequence (P35869 whole entry, looked up): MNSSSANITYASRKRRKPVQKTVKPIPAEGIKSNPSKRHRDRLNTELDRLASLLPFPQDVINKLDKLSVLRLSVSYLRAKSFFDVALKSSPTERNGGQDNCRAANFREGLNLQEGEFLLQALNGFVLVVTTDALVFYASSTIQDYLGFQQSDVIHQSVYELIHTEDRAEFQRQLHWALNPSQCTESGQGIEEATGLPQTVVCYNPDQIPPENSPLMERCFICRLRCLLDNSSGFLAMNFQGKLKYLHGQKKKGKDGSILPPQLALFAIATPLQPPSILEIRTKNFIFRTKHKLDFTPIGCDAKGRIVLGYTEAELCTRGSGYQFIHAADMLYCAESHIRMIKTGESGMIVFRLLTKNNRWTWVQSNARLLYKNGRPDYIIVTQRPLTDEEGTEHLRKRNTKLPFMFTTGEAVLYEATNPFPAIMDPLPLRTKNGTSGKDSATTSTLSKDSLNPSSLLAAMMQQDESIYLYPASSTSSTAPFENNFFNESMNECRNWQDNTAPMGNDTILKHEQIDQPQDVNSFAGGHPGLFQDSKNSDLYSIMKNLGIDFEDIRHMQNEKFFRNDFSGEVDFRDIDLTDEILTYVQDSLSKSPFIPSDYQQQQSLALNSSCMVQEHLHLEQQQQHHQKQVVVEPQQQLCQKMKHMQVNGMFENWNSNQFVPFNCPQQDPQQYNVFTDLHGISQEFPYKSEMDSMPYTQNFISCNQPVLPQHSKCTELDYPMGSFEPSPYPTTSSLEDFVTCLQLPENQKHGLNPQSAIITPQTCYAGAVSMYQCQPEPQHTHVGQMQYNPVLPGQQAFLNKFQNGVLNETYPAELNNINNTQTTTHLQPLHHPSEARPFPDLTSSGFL
PolyA inhibitor: blocks polyadenylation in yeast reporter cells | AID 1875 | S. cerevisiae SKY197-pL101 polyadenylation reporter, beta-gal luminescence; efflux-impaired pdr1/pdr3 knockout yeast; score 100 = 6 SD above DMSO | activity score, % at 12 µM | 0.02% of 300,000 active;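 active means lowest replicate activity score at least 50, where 100 means six control SD above control mean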;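 further: yeast exposed to compound for 9 h at 30 °C; higher score means more reporter readthrough which indicates perturbed polyadenylation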
STAT3 act: increases IL-6 driven STAT3 reporter signal; U3A cells, IL-6 STAT3-luciferase reporter, luminescence; 100% = signal with IL-6 EC80 alone; activation (% of control), % at 5.6 µM; 0.91% of 190,000 active;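 active means activation above the screen-wide mean of compound activation plus 3 SD, cut at about 130% in these data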;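 further: 0% = background luminescence of wells with medium and substrate only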
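system = STAT3-luciferase reporter U3A cells | reagent = IL-6 stimulus at 33 ng/mL final | timing = 1 h compound pre-exposure, 6 h IL-6 stimulation, 37 °C | measured by = luminescence | evaluation = % activation versus median of IL-6-stimulated wells | control set = IL-6-only wells as 100% reference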
Numbers without * were called inactive; · = no result given. This is a sample that favours compounds with a hit; in the whole collection about 3.6% have one here.

SMILES | PERK inh | HSF1 inh | Hsp70 act | AHR activator | PolyA inhibitor | STAT3 act
O=C(Nc1ccc(Cl)cc1C(F)(F)F)c1ccc(Cl)cc1 | 2.3 | -0.7 | -0.1 | 0.5 | 2.3 | 94.9
Cc1cc(C)nc(NNC2=CC(=[N+]3CCCC3)CCC2)n1 | 0.3 | 0.1 | 0.1 | 9.9 | -0.8 | 98.8
Cn1c(C(=O)NN)cc2cc(Oc3ccccc3)ccc21 | · | -4.0 | · | 2.7 | 4.6 | ·
COCCNC(=S)NNc1ccccc1[N+](=O)[O-] | 1.2 | 0.3 | -0.2 | 12.6 | -1.8 | 135.6*
CCCCNc1c(-c2ccc(-c3cccc(Cl)c3)cc2)nc2ccccn12 | · | 21.2 | · | 55.8* | -28.4 | ·
Cc1ccc(C)c(C(=O)CSc2nc(N)cc(=O)[nH]2)c1 | · | -54.8* | · | 4.8 | 5.8 | ·
Cc1ccc([N+](=O)[O-])cc1NC(=O)c1ccc(C(C)(C)C)cc1 | -0.2 | 1.8 | -0.3 | 71.2* | -7.5 | 102.9
Nc1nnnn1/N=C/c1cc(Br)ccc1O | · | -1.9 | · | 15.9 | 2.1 | ·
CC(=O)N1c2ccc(S(=O)(=O)N(C)CC(=O)NC(C)c3ccccc3)cc2CC1C (stereo unspecified) | · | 5.5 | · | -1.6 | 1.7 | ·
Cn1c(O)c(C2=c3ccccc3=NC2=O)sc1=Nc1ccc(Cl)cc1 | -0.5 | -4.5 | -0.1 | 55.9* | -22.1 | 101.2
Cc1ccc(C)c(S(=O)(=O)N/N=C/c2ccc(N(C)C)cc2)c1 | 0.7 | -2.5 | -0.3 | 3.8 | 10.2 | 105.2
CN(C)C(=S)Nn1c(-c2ccccc2)nc2ccccc2c1=O | 0.4 | -2.5 | -0.2 | -1.3 | -9.7 | 96.3
COc1ccc(N(CC(=O)N2CCOCC2)S(C)(=O)=O)cc1OC | · | -0.2 | · | 1.0 | 4.2 | ·
CCOC(=O)c1cc(C)sc1NC(=O)CSC1=NCCS1 | · | 15.0 | · | 0.2 | -0.1 | ·
COc1ccc(NC(=O)CCCN2C(=O)CCC2=O)cc1Cl | 0.9 | 4.8 | -0.4 | 0.7 | 13.6 | 104.5
O=C(Nc1ccc2c(c1)OCCO2)c1cc2sccc2n1Cc1ccc(F)cc1 | -0.4 | -8.1 | -0.1 | 64.3* | -10.9 | 93.2
CCOC(=O)c1c(C)[nH]c(O)c1C=Nc1ccc(Cl)cc1 | 1.1 | 1.3 | 0.0 | 76.9* | -18.1 | 97.5
Cc1cccc(C)c1NC(=O)c1cccnc1 | · | -66.9* | · | 1.2 | 11.1 | ·
COc1ccccc1NC(=O)CSc1ccc2nnc(-c3ccncc3)n2n1 | -0.6 | -2.3 | -0.1 | 27.5 | 15.0 | 100.4
COc1ccc(NC(=O)CN(C)C(=O)CN2C(=O)NC3(CCCC3)C2=O)cc1 | · | 0.9 | · | 1.1 | 14.2 | ·
Cc1cccc(NC(=S)Nc2ccccn2)c1 | -0.8 | 30.0 | · | 58.1* | -8.7 | ·
CCOC(=O)c1ccc(NC(=O)N2CCN(S(C)(=O)=O)CC2)cc1 | 0.8 | -53.0* | 1.0 | 3.9 | 7.5 | 102.3
Cc1ccc2cccc(NC(=S)NC(=O)c3ccnn3C)c2n1 | -1.1 | 0.7 | -0.2 | 54.7* | -6.4 | 116.3
CCOC(=O)c1c(-c2ccc(C)o2)csc1NC(=S)NC(=O)N(C)C | -0.5 | 42.1 | 0.2 | 57.4* | -17.1 | 93.3
O=C(Cn1cc([N+](=O)[O-])cn1)NCC1CCCO1 (stereo unspecified) | 0.3 | -62.9* | -0.2 | 2.5 | -5.8 | 99.8
SMILES | PERK inh | HSF1 inh | Hsp70 act | AHR activator | PolyA inhibitor | STAT3 act
COCCn1c(C)cc(C(=O)COc2ccc(C)nc2[N+](=O)[O-])c1C | 0.1 | -32.7 | -0.4 | -10.0 | -0.8 | 76.3
CC(C)(C)OC(=O)N1CCC(Cc2cc(-c3cccnc3)no2)(C(=O)O)CC1 | · | 2.0 | · | -2.3 | -6.0 | ·
Oc1ccc(C2C(c3ccccc3)=NN=C(c3ccccc3F)N2O)c(O)c1 (stereo unspecified) | 0.1 | 4.2 | -0.3 | 8.2 | 26.9 | 99.9
C/C(=N\NC(=O)COc1ccc(C)cc1[N+](=O)[O-])c1cccs1 | 0.2 | 12.7 | 0.0 | 0.5 | 98.0* | 102.2
CCC(=O)NC(c1ccc(OC)cc1)c1cc(Cl)c2cccnc2c1O (stereo unspecified) | 0.5 | -64.5* | -0.1 | -2.8 | -6.1 | 104.5
O=C1/C(=C2\C(=O)N(Cc3ccc(F)cc3)c3ccccc32)SC(=S)N1CCS(=O)(=O)O | · | 4.0 | · | 1.5 | 2.3 | ·
O=C(Cc1cccs1)Nc1ccon1 | 0.9 | -10.9 | -0.4 | 2.5 | 4.8 | 103.0
Cc1cc(C)c(S(=O)(=O)Nc2ccc(N(C)C)cc2)c(C)c1-n1cnnn1 | · | -65.1* | · | 0.1 | -5.0 | ·
Oc1ccc(/C=N/NC(=S)Nc2cccnc2)cc1 | 0.7 | 9.7 | · | 53.7* | -0.7 | ·
C/C(=N\NC(=O)c1cc(-c2ccc(Cl)s2)[nH]n1)c1ccncc1 | · | 4.2 | · | 49.8* | 1.3 | ·

High-throughput results (PubChem BioAssay)
